Measurements gathered from unrelated publications.
Protocols differ between the studies behind these lines.
Target: Activin receptor type-2A (ACVR2A, Homo sapiens, UniProt P27037)

Structure (SMILES)	test	setting	endpoint	value
CC(C)(C)c1nc2c(s1)c1nc(N)ncc1c1ccc(NS(=O)(=O)c3c(F)cccc3F)c(F)c12	enzyme activity, inhibitor, radiometric	1 µM	remaining activity	74%
CCC(=O)N[C@H]1CC[C@@H](C(=O)N(C)c2ccc(-c3nc4ccccc4o3)cc2)C1	cell-free assay, competition with immobilised ligand	1 µM	remaining binding	98%
CC(C)(C)c1nc(-c2cccc(NS(=O)(=O)c3c(F)cccc3F)c2F)c(-c2ccnc(N)n2)s1	enzyme activity, inhibitor, radiometric	1 µM	remaining activity	9%
CN1CC(Oc2cnc(C#N)cc2-c2ccn3nc(NC(=O)C4CC4)cc3c2)C1	enzyme activity, inhibitor	1 µM	inhibition	7%
Cn1c2c(Cl)c(Cl)ccc2c2cc[nH]c(=O)c21	thermal stability, DSF	10 µM	ΔTm	2.7 °C
Nc1ncnc2occ(-c3ccc(NC(=O)Nc4cc(C(F)(F)F)ccc4F)cc3)c12	cell-free assay	20 µM	remaining signal	45%
Cc1ccc(C(=O)Nc2ccc(CN3CCN(C)CC3)c(C(F)(F)F)c2)cc1C#Cc1cnc2cccnn12	enzyme activity	23.5 nM	remaining activity	86%
CCN1CCC2(CC1)NC(=O)c1c(c3ccc(Cl)c(Cl)c3n1C)C2C#N (racemic)	thermal stability, DSF	10 µM	ΔTm	0.1 °C
COc1cccc(CNC(=O)c2nc3scc(COCc4ccc(C(=O)O)cc4)c3c(=O)[nH]2)c1	cell-free assay, competition with immobilised ligand	1 µM	remaining binding	92.9%
Cc1ccc(C(=O)NCc2ccsc2)cc1C#Cc1cn(C(C)C)c2ncnc(N)c12	enzyme activity, inhibitor	1 µM	activity vs control	93%
Cn1c2c(Cl)c(Cl)ccc2c2cc(N)[nH]c(=O)c21	thermal stability, DSF	10 µM	ΔTm	0.6 °C
COc1cc(Cl)c(C(=O)N[C@@H](CN[C@H]2CC[C@@H](N)CC2)Cc2ccc(C#N)cc2)cc1-c1ccc(CN[C@H](C)c2ccc(C)cc2)o1	enzyme activity, inhibitor	1 µM	remaining activity	94%
